Key:
[1] = biological target: Prothrombin (Homo sapiens, UniProt P00734); assay: Inhibition of thrombin (unknown origin) using Benz-FVR-AMC as substrate preincubated for 10 mins followed by substrate addition measured for 30 mins by spectrophotometric analysis
Procedure, shortened: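 Thrombin, from a commercial source, in 20 mM Tris-HCl, pH 8, 150 mM NaCl, 2.5 mM CaCl2. Preincubated with inhibitor at various concentrations for 10 min at 37 °C. Benz-FVR-AMC (listed at 10 μM) was then added and the signal monitored for 30 min. Rates were relative to untreated; IC50 is the concentration giving 50% inhibition.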

[2] = test system: Klebsiella pneumoniae; assay: Inhibition of Klebsiella pneumoniae KP1082 KPC-2 assessed as imipenem MIC at 4 ug/ml by broth microdilution method
[3] = biological target: Beta lactamase TEM-1 (Klebsiella pneumoniae) (UniProt Q7B899); assay: Inhibition of Klebsiella pneumoniae KP1083 TEM-1 assessed as biapenem MIC at 4 ug/ml by broth microdilution method
Beta lactamase TEM-1 (Klebsiella pneumoniae), sequence (Q7B899 as listed by the source): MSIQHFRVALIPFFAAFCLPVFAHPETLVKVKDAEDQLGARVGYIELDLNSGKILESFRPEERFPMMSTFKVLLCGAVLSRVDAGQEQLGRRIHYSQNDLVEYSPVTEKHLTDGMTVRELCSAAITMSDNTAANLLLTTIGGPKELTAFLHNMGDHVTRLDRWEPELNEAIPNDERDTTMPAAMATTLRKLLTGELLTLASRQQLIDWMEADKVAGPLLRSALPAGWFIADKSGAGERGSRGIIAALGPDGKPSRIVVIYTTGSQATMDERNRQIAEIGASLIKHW
Procedure, shortened: (§1)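 CLSI broth microdilution (M07-A9, 2012) MIC of the carbapenem against clinical serine carbapenemase-producing strain, tested alone and with the inhibitor held at a fixed 4 μg/mL.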

[4] = biological target: Neutrophil elastase (Homo sapiens, UniProt P08246); assay: Inhibition of neutrophil elastase (unknown origin) using MeOSuc-AAVP-AMC as substrate preincubated for 10 mins followed by substrate addition measured for 30 mins by spectrophotometric analysis
Neutrophil elastase, sequence (P08246 whole entry): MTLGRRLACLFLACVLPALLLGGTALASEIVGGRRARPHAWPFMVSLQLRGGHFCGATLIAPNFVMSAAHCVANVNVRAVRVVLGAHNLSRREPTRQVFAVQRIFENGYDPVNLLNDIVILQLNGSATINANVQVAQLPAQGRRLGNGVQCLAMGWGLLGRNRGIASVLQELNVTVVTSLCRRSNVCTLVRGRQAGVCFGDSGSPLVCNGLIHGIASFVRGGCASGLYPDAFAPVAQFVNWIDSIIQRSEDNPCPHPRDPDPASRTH
Procedure, shortened: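 Purified commercial enzyme, mixed with inhibitor across a concentration range in 50 mM Tris-HCl pH 7.5, 1 M NaCl and held 10 min at 37 °C. MeOSuc-AAVP-AMC (30 μM) then added and fluorescence followed for 30 min. Rates expressed relative to untreated control. IC50 taken as the concentration giving 50% inhibition. AEBSF and leupeptin served as positive controls.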

[5] = test system: Klebsiella pneumoniae; assay: Inhibition of Klebsiella pneumoniae KP1084 SHV-11 assessed as biapenem MIC at 4 ug/ml by broth microdilution method
[6] = test system: Klebsiella pneumoniae; assay: Inhibition of Klebsiella pneumoniae KP1088 SHV-11 assessed as ertapenem MIC at 4 ug/ml by broth microdilution method
Procedure, shortened: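 CLSI broth microdilution (M07-A9, 2012) against the clinical K. pneumoniae isolate. Carbapenem MICs were read alone and with 9f held at a fixed 4 μg/mL.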

[7] = biological target: Carbapenem-hydrolyzing beta-lactamase KPC (Klebsiella pneumoniae) (UniProt Q9F663); assay: Inhibition of Klebsiella pneumoniae KP1083 KPC-3 assessed as imipenem MIC at 4 ug/ml by broth microdilution method
Carbapenem-hydrolyzing beta-lactamase KPC (Klebsiella pneumoniae), sequence (Q9F663 whole entry): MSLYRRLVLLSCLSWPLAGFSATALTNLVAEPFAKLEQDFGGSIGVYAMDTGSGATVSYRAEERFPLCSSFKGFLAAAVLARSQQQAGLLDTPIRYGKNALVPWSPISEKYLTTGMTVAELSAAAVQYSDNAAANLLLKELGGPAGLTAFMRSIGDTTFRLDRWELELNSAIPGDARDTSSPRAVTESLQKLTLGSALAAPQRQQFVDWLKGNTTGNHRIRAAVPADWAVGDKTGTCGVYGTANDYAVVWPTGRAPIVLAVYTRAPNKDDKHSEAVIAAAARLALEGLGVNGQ

[8] = test system: Klebsiella pneumoniae; assay: Inhibition of Klebsiella pneumoniae KP1082 KPC-2 assessed as biapenem MIC at 4 ug/ml by broth microdilution method; procedure, shortened: as §1
[9] = test system: Enterobacter cloacae; assay: Inhibition of Enterobacter cloacae ECL1058 SHV-11 assessed as imipenem MIC at 4 ug/ml by broth microdilution method
[10] = biological target: Beta lactamase TEM-1 (Klebsiella pneumoniae) (UniProt Q7B899); assay: Inhibition of Klebsiella pneumoniae KP1087 TEM-1 assessed as imipenem MIC at 4 ug/ml by broth microdilution method
Procedure, shortened: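 Carbapenem MIC by CLSI broth microdilution (M07-A9), carbapenem titrated with inhibitor held at fixed 4 μg/mL, against clinical serine-carbapenemase-producing strain KP1087 (KPC-2, CTX-M-15, SHV-11, TEM-1; double porin mutant).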

[11] = biological target: Beta lactamase TEM-1 (Klebsiella pneumoniae) (UniProt Q7B899); assay: Inhibition of Klebsiella pneumoniae KP1004 TEM-1 assessed as meropenem MIC at 4 ug/ml by broth microdilution method; procedure, shortened: as §1
[12] = Half life in human at 1 g administered as 3 hrs of infusion; assay type: ADME, organism-based; details: in vivo, iv
[13] = test system: Klebsiella oxytoca; assay: Inhibition of Klebsiella oxytoca KX1001 OXA-2 assessed as cefepime MIC at 4 ug/ml by broth microdilution method
Procedure, shortened: (§2)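 CLSI broth microdilution (M07-A9) against clinical strains expressing serine β-lactamases.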

[14] = test system: Klebsiella pneumoniae; assay: Inhibition of Klebsiella pneumoniae KP1084 SHV-11 assessed as imipenem MIC at 4 ug/ml by broth microdilution method
[15] = biological target: T1, Class A carbapenemase (Enterobacter cloacae) (UniProt A7WP95); assay: Inhibition of Enterobacter cloacae ECL1061 KPC-3 assessed as cefepime MIC at 4 ug/ml by broth microdilution method
T1 sequence (whole entry): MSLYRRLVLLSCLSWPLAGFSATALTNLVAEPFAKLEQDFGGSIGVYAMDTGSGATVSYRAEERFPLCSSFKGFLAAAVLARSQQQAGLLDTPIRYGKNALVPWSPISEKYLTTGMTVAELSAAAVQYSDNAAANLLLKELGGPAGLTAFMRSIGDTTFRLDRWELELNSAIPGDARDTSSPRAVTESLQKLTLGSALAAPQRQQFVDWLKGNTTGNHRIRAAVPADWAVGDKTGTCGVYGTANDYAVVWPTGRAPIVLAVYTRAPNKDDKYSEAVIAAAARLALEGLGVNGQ

[16] = test system: Enterobacter cloacae; assay: Inhibition of Enterobacter cloacae ECL1003 SHV assessed as cefepime MIC at 4 ug/ml by broth microdilution method; procedure, shortened: as §2
[17] = biological target: Beta-lactamase (Klebsiella pneumoniae) (UniProt Q93LQ9); assay: Inhibition of Klebsiella pneumoniae KP1084 KPC-3 assessed as meropenem MIC at 4 ug/ml by broth microdilution method; procedure, shortened: as §1
Beta-lactamase (Klebsiella pneumoniae), sequence (Q93LQ9 as listed by the source): as the sequence (Q9F663 whole entry) above

[18] = test system: Klebsiella pneumoniae; assay: Inhibition of Klebsiella pneumoniae KP1004 KPC-2 assessed as biapenem MIC at 4 ug/ml by broth microdilution method; procedure, shortened: as §1
[19] = test system: Klebsiella pneumoniae; assay: Inhibition of Klebsiella pneumoniae KP1004 SHV-11 assessed as meropenem MIC at 4 ug/ml by broth microdilution method; procedure, shortened: as §1
[20] = biological target: T2, Beta-lactamase SHV-1 (Klebsiella pneumoniae) (UniProt P0AD64); assay: Inhibition of Klebsiella pneumoniae KP1083 SHV-1 assessed as biapenem MIC at 4 ug/ml by broth microdilution method; procedure, shortened: as §1
T2 sequence (whole entry): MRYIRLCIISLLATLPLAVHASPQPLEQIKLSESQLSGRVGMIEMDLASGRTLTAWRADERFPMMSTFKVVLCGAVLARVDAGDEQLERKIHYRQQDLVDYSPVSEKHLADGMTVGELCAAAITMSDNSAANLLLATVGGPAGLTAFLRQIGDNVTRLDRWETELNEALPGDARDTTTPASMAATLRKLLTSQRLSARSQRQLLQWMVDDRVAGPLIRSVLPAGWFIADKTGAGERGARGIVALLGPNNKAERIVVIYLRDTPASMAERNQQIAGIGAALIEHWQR

[21] = biological target: Plasminogen (Homo sapiens, UniProt P00747); assay: Inhibition of plasmin (unknown origin) using H-D-VLK-pNA as substrate preincubated for 10 mins followed by substrate addition measured for 30 mins by spectrophotometric analysis
Plasminogen, sequence (P00747 97-580 limits assumed): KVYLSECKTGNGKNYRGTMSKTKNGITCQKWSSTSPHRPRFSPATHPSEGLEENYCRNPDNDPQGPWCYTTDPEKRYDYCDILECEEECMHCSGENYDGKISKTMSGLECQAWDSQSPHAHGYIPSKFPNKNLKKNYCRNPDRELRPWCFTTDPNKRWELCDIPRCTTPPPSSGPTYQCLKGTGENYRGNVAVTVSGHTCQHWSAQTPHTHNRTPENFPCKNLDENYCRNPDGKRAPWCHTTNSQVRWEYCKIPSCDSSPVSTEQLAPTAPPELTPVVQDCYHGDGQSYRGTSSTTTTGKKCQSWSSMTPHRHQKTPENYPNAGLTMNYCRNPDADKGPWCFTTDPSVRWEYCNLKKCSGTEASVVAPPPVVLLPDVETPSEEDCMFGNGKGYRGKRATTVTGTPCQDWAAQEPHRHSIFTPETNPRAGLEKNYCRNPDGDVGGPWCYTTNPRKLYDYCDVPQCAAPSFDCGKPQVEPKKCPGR
Plasminogen, sequence (P00747 581-810 limits assumed): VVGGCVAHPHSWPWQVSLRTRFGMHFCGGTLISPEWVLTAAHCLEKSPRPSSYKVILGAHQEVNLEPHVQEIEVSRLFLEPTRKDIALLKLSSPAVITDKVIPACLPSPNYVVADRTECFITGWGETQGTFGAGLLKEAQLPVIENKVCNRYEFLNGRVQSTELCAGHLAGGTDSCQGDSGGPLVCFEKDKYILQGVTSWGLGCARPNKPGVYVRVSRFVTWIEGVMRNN
Procedure, shortened: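 Commercial plasmin in 100 mM Tris-HCl, pH 7.5, 100 mM NaCl. Exposed 10 min at 37 °C to varied inhibitor concentrations before H-D-VLK-pNA (listed at 200 μM), then absorbance read over 30 min. Rates were vs a no-treatment control; IC50 is the concentration giving 50% inhibition.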

[22] = biological target: T1, Class A carbapenemase (Enterobacter cloacae); assay: Inhibition of Enterobacter cloacae ECL1058 KPC-3 assessed as meropenem MIC at 4 ug/ml by broth microdilution method
[23] = Cmax in human at 1 g administered as 3 hrs of infusion; assay type: ADME, organism-based; design: dose 1 g; details: in vivo, iv

Q: With `O=C(O)C[C@@H]1CC[C@H](NC(=O)Cc2cccs2)B(O)O1` [VABORBACTAM] as the molecule, how does the IC50 [1] read?
A: > 1000 µM

Q: What about the MIC [2] of the same molecule?
A: 0.13 µg/mL

Q: And the MIC [3]?
A: < 0.06 µg/mL

Q: And the IC50 [4]?
A: > 1000 µM

Q: What about the MIC [5] of the same molecule?
A: 0.25 µg/mL

Q: What about the MIC [6] of the same molecule?
A: ≤ 0.06 µg/mL

Q: And the MIC [7]?
A: 0.13 µg/mL

Q: And the MIC [8]?
A: ≤ 0.06 µg/mL

Q: And the MIC [9]?
A: 0.25 µg/mL

Q: What about the MIC [10] of the same molecule?
A: 0.25 µg/mL

Q: What about the MIC [11] of the same molecule?
A: < 0.06 µg/mL

Q: And the half-life [12]?
A: 1.23 h

Q: And the MIC [13]?
A: 0.5 µg/mL

Q: And the MIC [14]?
A: 0.25 µg/mL

Q: And the MIC [15]?
A: 2 µg/mL

Q: And the MIC [16]?
A: 8 µg/mL

Q: And the MIC [17]?
A: 0.5 µg/mL

Q: And the MIC [18]?
A: ≤ 0.06 µg/mL

Q: And the MIC [19]?
A: ≤ 0.06 µg/mL

Q: And the MIC [20]?
A: < 0.06 µg/mL

Q: What about the IC50 [21] of the same molecule?
A: > 1000 µM

Q: What about the MIC [22] of the same molecule?
A: < 0.06 µg/mL

Q: What about the Cmax [23] of the same molecule?
A: 22000 ng/mL

From ChEMBL document CHEMBL3576866, “Discovery of a Cyclic Boronic Acid β-Lactamase Inhibitor (RPX7009) with Utility vs Class A Serine Carbapenemases” (J Med Chem, 2015)
